These results are taken from ChEMBL document CHEMBL1671695, “Specificity of induction of the vanA and vanB operons in vancomycin-resistant enterococci by telavancin” (Antimicrob Agents Chemother, 2010).

Values after ≈ are worked out from the molar mass of the structure shown. Active and inactive are the calls of the source. The calls are words filed in the database; no cut-off is given here.

The target of assay [1] is T1, D-alanyl-D-alanine dipeptidase (Enterococcus faecium, UniProt Q06241).
T1 sequence (Q06241 whole entry): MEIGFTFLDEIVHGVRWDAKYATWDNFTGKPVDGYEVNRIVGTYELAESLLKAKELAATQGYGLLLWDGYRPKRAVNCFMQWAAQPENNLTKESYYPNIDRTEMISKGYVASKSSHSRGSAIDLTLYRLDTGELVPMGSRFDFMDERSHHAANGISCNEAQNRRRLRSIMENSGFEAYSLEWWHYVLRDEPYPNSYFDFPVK
Briefly: Inhibition of D,D-dipeptidase activity Van X in Enterococcus faecium ATCC 51559 using D-alanyl-(R)-phenylthioglycine substrate. The procedure, abridged: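 Continuous DTNB-coupled VanX assay on soluble extract (100 mM Tris pH 7.5, 412 nm, 22°C). d-Alanyl-(R)-phenylthioglycine was 0.125–0.75 mM and the phosphonamidate inhibitor N-[(1-aminoethyl)hydroxyphosphinyl]-d-alanine 25–324 μM. Ki came from fitting initial rates to a competitive inhibition model.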

Assay [2] deals with Enterococcus faecium. The assay can be described thus: Induction of VanX activity in Enterococcus faecium ATCC 51559 expressing Van A gene by high-performance liquid chromatography. The assay is classed as functional, organism-based.
Assay [3] deals with Enterococcus faecalis. Briefly: Induction of VanX activity in Enterococcus faecalis BM4110 expressing Van A gene by high-performance liquid chromatography. The assay is classed as functional, organism-based.
Assay [4] has as its system Enterococcus faecalis. The assay can be described thus: Induction of VanX activity in Enterococcus faecalis ATCC 51299 expressing Van B gene by high-performance liquid chromatography. The assay is classed as functional, organism-based.
Assay [5] has as its system Enterococcus faecalis. Briefly: Induction of VanX activity in Enterococcus faecalis ATCC 51575 expressing Van B gene by high-performance liquid chromatography. The assay is classed as functional, organism-based.
Assay [6] deals with Enterococcus faecalis. Briefly: Induction of VanA activity in vancomycin susceptible Enterococcus faecalis BM4110 harboring Van A gene assessed as UDP-MurNAc-tetrapeptide profile at 64 ug/ml […]. The assay is classed as functional. The procedure, abridged:
(§1)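 Ramoplanin (3 μg/ml) was then added for 15 min. Cytoplasmic precursors were extracted with 8% trichloroacetic acid (15 min, 4°C), desalted and run on HPLC. Each precursor is given as % of total late precursors (tetrapeptide, pentapeptide, pentadepsipeptide) from integrated peak areas.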
For orientation: A western blot detects proteins with antibodies after separation by electrophoresis.

In assay [7] the test system is Enterococcus faecium. Briefly: Induction of VanA activity in Enterococcus faecium ATCC 51559 expressing Van A gene assessed as UDP-MurNAc-tetrapeptide profile at 64 ug/ml […]. The assay is classed as functional. The procedure, abridged:
as §1

Assay [8] relates to Enterococcus faecalis. Briefly: Induction of VanA activity in Enterococcus faecalis ATCC 51299 expressing Van B gene assessed as UDP-MurNAc-tetrapeptide profile at 3 ug/ml […]. The assay is classed as functional. The procedure, abridged: as §1
Assay [9] has as its system Enterococcus faecalis. The assay can be described thus: Induction of VanA activity in Enterococcus faecalis ATCC 51575 expressing Van B gene assessed as UDP-MurNAc-tetrapeptide profile at 16 ug/ml […]. The assay is classed as functional. The procedure, abridged: as §1
Assay [10] has as its system Enterococcus faecalis. The assay can be described thus: Induction of VanA activity in vancomycin susceptible Enterococcus faecalis BM4110 assessed as UDP-MurNAc-pentapeptide profile at 1 ug/ml […]. The assay is classed as functional. The procedure, abridged:
as §1

The test system of assay [11] is Enterococcus faecalis. Briefly: Induction of VanA activity in Enterococcus faecalis ATCC 51299 expressing Van B gene assessed as UDP-MurNAc-pentapeptide profile at 3 ug/ml […]. The assay is classed as functional. The procedure, abridged:
as §1

Assay [12] concerns Enterococcus faecalis. The assay can be described thus: Induction of VanA activity in Enterococcus faecalis ATCC 51575 expressing Van B gene assessed as UDP-MurNAc-pentapeptide profile at 16 ug/ml […]. The assay is classed as functional. The procedure, abridged:
as §1

Assay [13] deals with Enterococcus faecalis. Briefly: Induction of VanX activity in vancomycin susceptible Enterococcus faecalis BM4110 harboring Van A gene assessed as UDP-MurNAc-depsipeptide profile at 64 ug/ml […]. The assay is classed as functional. The procedure, abridged: as §1
Assay [14] has as its system Enterococcus faecium. Briefly: Induction of VanX activity in Enterococcus faecium ATCC 51559 expressing Van A gene assessed as UDP-MurNAc-depsipeptide profile at 64 ug/ml […]. The assay is classed as functional. The procedure, abridged: as §1
Assay [15] concerns Enterococcus faecalis. The assay can be described thus: Induction of VanX activity in Enterococcus faecalis ATCC 51299 expressing Van B gene assessed as UDP-MurNAc-depsipeptide profile at 3 ug/ml […]. The assay is classed as functional. The procedure, abridged: as §1
The test system of assay [16] is Enterococcus faecalis. The assay can be described thus: Induction of VanX activity in Enterococcus faecalis ATCC 51575 expressing Van B gene assessed as UDP-MurNAc-depsipeptide profile at 16 ug/ml […]. The assay is classed as functional. The procedure, abridged:
as §1

Assay [17] relates to Enterococcus faecalis. The assay can be described thus: Antimicrobial activity against streptomycin-resistant, vancomycin-susceptible Enterococcus faecalis BM4110 by broth microdilution method. The assay is classed as functional. The procedure, abridged:
(§2)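 Broth microdilution MIC per CLSI-approved methods; strains maintained on tryptic soy agar with 5% sheep blood at 37°C.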
For orientation: Broth dilution looks for growth in wells or tubes with falling amounts of substance.

Assay [18] relates to Enterococcus faecalis. The assay can be described thus: Antimicrobial activity against Enterococcus faecalis BM4110 expressing VanA and harboring transposon tn1546 by broth microdilution method. The assay is classed as functional. The procedure, abridged: as §2
The subject of assay [19] is Enterococcus faecalis. Briefly: Antimicrobial activity against Enterococcus faecalis ATCC 51299 by broth microdilution method. The assay is classed as functional. The procedure, abridged: as §2
Assay [20] deals with Enterococcus faecalis. Briefly: Antimicrobial activity against Enterococcus faecalis ATCC 51575 by broth microdilution method. The assay is classed as functional. The procedure, abridged: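 Strains were grown on TSA with 5% sheep blood at 37°C. MIC was determined by broth microdilution following CLSI methods.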
Assay [21] has as its system Enterococcus faecalis. The assay can be described thus: Induction of VanX activity in Enterococcus faecalis ATCC 51299 expressing Van B gene at 0.3 times MIC by high-performance liquid chromatography. The assay is classed as functional, organism-based.
In assay [22] the test system is Enterococcus faecalis. The assay can be described thus: Induction of VanX activity in Enterococcus faecalis ATCC 51575 expressing Van B gene at 0.3 times MIC by high-performance liquid chromatography. The assay is classed as functional, organism-based.
In assay [23] the test system is Enterococcus faecalis. The assay can be described thus: Induction of VanA activity in vancomycin susceptible Enterococcus faecalis BM4110 harboring Van A gene assessed as UDP-MurNAc-tetrapeptide profile at 4 ug/ml […]. The assay is classed as functional. The procedure, abridged: as §1
For assay [24], the system named is Enterococcus faecium. Briefly: Induction of VanA activity in Enterococcus faecium ATCC 51559 expressing Van A gene assessed as UDP-MurNAc-tetrapeptide profile at 4 ug/ml […]. The assay is classed as functional. The procedure, abridged:
(§3)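 Ramoplanin (3 μg/ml) was then added for 15 min. Cytoplasmic precursors were extracted with 8% TCA (15 min, 4°C), desalted and analysed by HPLC. Each precursor (tetrapeptide, pentapeptide, pentadepsipeptide) is expressed as a percentage of total late precursors from integrated peak areas.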

Assay [25] has as its system Enterococcus faecalis. Briefly: Induction of VanA activity in vancomycin susceptible Enterococcus faecalis BM4110 assessed as UDP-MurNAc-pentapeptide profile at 0.1 ug/ml […]. The assay is classed as functional. The procedure, abridged:
as §3

Assay [26] concerns Enterococcus faecium. Briefly: Induction of VanA activity in Enterococcus faecium ATCC 51559 expressing Van A gene assessed as UDP-MurNAc-pentapeptide profile at 4 ug/ml […]. The assay is classed as functional. The procedure, abridged: as §3
Assay [27] has as its system Enterococcus faecalis. Briefly: Induction of VanA activity in Enterococcus faecalis ATCC 51299 expressing Van B gene assessed as UDP-MurNAc-pentapeptide profile at 0.1 ug/ml […]. The assay is classed as functional. The procedure, abridged: as §3
Assay [28] has as its system Enterococcus faecalis. The assay can be described thus: Induction of VanA activity in Enterococcus faecalis ATCC 51575 expressing Van B gene assessed as UDP-MurNAc-pentapeptide profile at 0.1 ug/ml […]. The assay is classed as functional.
Assay [29] concerns Enterococcus faecalis. The assay can be described thus: Induction of VanX activity in vancomycin susceptible Enterococcus faecalis BM4110 harboring Van A gene assessed as UDP-MurNAc-depsipeptide profile at 4 ug/ml […]. The assay is classed as functional. The procedure, abridged:
as §1

The subject of assay [30] is Enterococcus faecium. The assay can be described thus: Induction of VanX activity in Enterococcus faecium ATCC 51559 expressing Van A gene assessed as UDP-MurNAc-depsipeptide profile at 4 ug/ml […]. The assay is classed as functional. The procedure, abridged: as §3
The subject of assay [31] is Enterococcus faecium. Briefly: Antimicrobial activity against Enterococcus faecium ATCC 51559 by broth microdilution method. The assay is classed as functional. The procedure, abridged:
as §2

Assay [32] deals with Enterococcus faecalis. Briefly: Induction of VanX activity in Enterococcus faecalis BM4110 expressing VanA and harboring transposon tn1546 at 0.4 times MIC by Western blotting relative to uninduced control. The assay is classed as functional. The procedure, abridged: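 Cells grown in BHI at 37°C with telavancin, harvested and treated with mutanolysin, then sonicated. Soluble extract (35 ng protein) was run on a 4–12% polyacrylamide gel and transferred to PVDF. Blot probed with affinity-purified polyclonal anti-VanX (1/5,000), then IRDye 800CW goat anti-rabbit IgG (1/10,000), with infrared fluorescence detection. VanX amount expressed relative to basal level without antibiotic.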

Assay [33] relates to Enterococcus faecalis. Briefly: Induction of D,D-dipeptidase activity in Enterococcus faecalis BM4110 expressing VanA and harboring transposon tn1546 at 0.4 times MIC by Western blotting relative to uninduced control. The assay is classed as functional.

In assay [1], `CN[C@H](CC(C)C)C(=O)N[C@H]1C(=O)N[C@@H](CC(N)=O)C(=O)N[C@H]2C(=O)N[C@H]3C(=O)N[C@H](C(=O)N[C@H](C(=O)O)c4cc(O)cc(O)c4-c4cc3ccc4O)[C@H](O)c3ccc(c(Cl)c3)Oc3cc2cc(c3O[C@@H]2O[C@H](CO)[C@@H](O)[C@H](O)[C@H]2O[C@H]2C[C@](C)(N)[C@H](O)[C@H](C)O2)Oc2ccc(cc2Cl)[C@H]1O` [VANCOMYCIN] came in with a Ki of 62 µM. In addition, the Activity result in [2] is “Dose-dependent effect”; in assay [3] it was “Dose-dependent effect”; in assay [6], 27%; in [7], 41%; in assay [8], 6%; in [9] it was 4%. Also, the Activity stood at 100% in [10]; 19% in [11]; 10% in assay [12]; 73% in [13]; 59% in assay [14]; 75% in assay [15]. The Activity in assay [16] was 86%. The result in assay [4] and in assay [5] was Active. The MIC in assay [17] worked out at 2 µg/mL (≈ 1.38 µM); in assay [18], 1020 µg/mL (≈ 707 µM); in assay [19], 16 µg/mL (≈ 11 µM); in [20], 256 µg/mL (≈ 177 µM).

Consider `CCCCCCCCCCNCCN[C@@]1(C)C[C@H](O[C@H]2[C@H](Oc3c4cc5cc3Oc3ccc(cc3Cl)[C@@H](O)[C@@H](NC(=O)[C@@H](CC(C)C)NC)C(=O)N[C@@H](CC(N)=O)C(=O)N[C@H]5C(=O)N[C@H]3C(=O)N[C@H](C(=O)N[C@H](C(=O)O)c5cc(O)c(CNCP(=O)(O)O)c(O)c5-c5cc3ccc5O)[C@H](O)c3ccc(c(Cl)c3)O4)O[C@H](CO)[C@@H](O)[C@@H]2O)O[C@@H](C)[C@H]1O` [TELAVANCIN], for which the result in [21] and in assay [22] was inactive. The Activity came to 26% in assay [23]; 40% in assay [24]; 100% in assay [25]; 8% in assay [26]; 100% in assay [27]; 100% in [28]. Moreover, the results for the Activity in assay [29] and in [30] were 74% and 52%, respectively. In addition, the MIC came to 1 µg/mL (≈ 0.57 µM) in assay [17]; 8 µg/mL (≈ 4.56 µM) in assay [18]; 8 µg/mL (≈ 4.56 µM) in assay [31]; 1 µg/mL (≈ 0.57 µM) in assay [19]; 0.5 µg/mL (≈ 0.285 µM) in assay [20]. Also, the entries for the “fold change (FC)” value in assay [32] and in assay [33] were 4 and 6, respectively.

Broadly, the Ki is a dissociation constant, usually derived from enzyme kinetics or from competition with a known ligand. By MIC is commonly meant the lowest concentration that inhibits growth of the organism. Read a low MIC as a more susceptible organism.
